Activity calls are given as the source filed them. The calls are words filed in the database; no cut-off is given here.
Assays:
BMDM [1] = assay: Inhibition of LPS-induced IkBbeta protein level in mouse BMDM treated 2 hrs after LPS challenge measured up to 120 mins by Western blot analysis; format: functional, cell-based
THP-1 = assay: Inhibition of LPS-induced IkappaBalpha expression in human THP1 cells measured up to 120 mins by Western blot analysis; format: functional, cell-based
[2] = target: T1, Inhibitor of nuclear factor kappa-B kinase subunit alpha (Homo sapiens) (UniProt O15111); assay: Inhibition of LPS-induced IkappaBalpha phosphorylation in human THP1 cells measured up to 120 mins by Western blot analysis; format: cell-based; details: THP-1
T1 sequence (whole entry): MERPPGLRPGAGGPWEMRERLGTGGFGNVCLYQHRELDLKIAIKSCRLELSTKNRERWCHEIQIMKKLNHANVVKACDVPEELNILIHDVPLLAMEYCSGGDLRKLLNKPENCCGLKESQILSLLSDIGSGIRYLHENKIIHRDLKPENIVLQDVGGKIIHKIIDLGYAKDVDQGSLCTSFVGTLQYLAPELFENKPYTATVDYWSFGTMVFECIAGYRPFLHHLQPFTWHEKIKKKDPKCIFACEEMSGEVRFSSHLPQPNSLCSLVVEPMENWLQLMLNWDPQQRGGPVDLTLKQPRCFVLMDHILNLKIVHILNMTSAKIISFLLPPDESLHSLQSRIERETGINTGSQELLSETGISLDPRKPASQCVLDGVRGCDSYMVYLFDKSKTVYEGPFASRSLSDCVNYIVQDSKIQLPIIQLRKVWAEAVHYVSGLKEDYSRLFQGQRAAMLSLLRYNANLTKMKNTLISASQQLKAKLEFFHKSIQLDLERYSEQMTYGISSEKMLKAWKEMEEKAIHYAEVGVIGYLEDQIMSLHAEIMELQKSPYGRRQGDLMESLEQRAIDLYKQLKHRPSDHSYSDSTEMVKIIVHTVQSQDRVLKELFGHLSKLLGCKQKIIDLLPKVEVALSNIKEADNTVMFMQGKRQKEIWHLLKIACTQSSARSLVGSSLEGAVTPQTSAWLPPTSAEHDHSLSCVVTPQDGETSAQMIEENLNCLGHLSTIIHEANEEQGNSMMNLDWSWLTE

[3] = target: Transcription factor p65 (Mus musculus) (UniProt Q04207); assay: Inhibition of LPS-induced RelA phosphorylation in mouse BMDM treated 2 hrs after LPS challenge measured up to 120 mins by Western blot analysis
Transcription factor p65 (Mus musculus), sequence (Q04207 whole entry): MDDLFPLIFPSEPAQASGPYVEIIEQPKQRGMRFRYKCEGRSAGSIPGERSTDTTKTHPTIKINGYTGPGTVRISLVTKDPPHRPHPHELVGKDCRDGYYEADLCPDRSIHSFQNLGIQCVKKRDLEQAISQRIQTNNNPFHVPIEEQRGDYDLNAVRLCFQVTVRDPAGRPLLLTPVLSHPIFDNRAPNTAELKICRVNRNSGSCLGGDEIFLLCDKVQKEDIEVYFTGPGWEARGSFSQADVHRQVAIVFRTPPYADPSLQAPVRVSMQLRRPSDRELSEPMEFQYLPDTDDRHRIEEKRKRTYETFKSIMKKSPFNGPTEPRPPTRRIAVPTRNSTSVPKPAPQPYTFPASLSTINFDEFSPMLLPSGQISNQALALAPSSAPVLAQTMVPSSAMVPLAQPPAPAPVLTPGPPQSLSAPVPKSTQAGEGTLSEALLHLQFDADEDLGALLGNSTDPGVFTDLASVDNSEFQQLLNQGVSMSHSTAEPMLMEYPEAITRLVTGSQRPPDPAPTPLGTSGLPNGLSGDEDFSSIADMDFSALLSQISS

BMDM [4] = assay: Inhibition of LPS-induced IkBbeta degradation in mouse BMDM treated 2 hrs after LPS challenge measured up to 120 mins by Western blot analysis; format: functional, cell-based
[5] = target: Transcription factor p65 (Mus musculus) (UniProt Q04207); assay: Inhibition of LPS-induced RelA phosphorylation in [32P]orthophosphate metabolically labelled mouse BMDM assessed as phosphorylated IkappaBbeta/RelA binding measured up to 120 mins in absence of IkappaBalpha by SDS-PAGE and autoradiography
Mus musculus [6] = species: Mus musculus; assay: Induction of IKK activity in mouse BMDM assessed as GST-IkappaBalpha phosphorylation by immunoprecipitation kinase assay
Mus musculus [7] = species: Mus musculus; assay: Inhibition of IKK activity in LPS-induced mouse BMDM assessed as reduction in phosphorylation of IkappaBalpha treated 2 hrs after LPS challenge measured up to 120 mins by immunoblot analysis
BMDM [8] = assay: Inhibition of LPS-induced c-jun mRNA expression in mouse BMDM up to 3 hrs by Northern blot analysis; format: functional, cell-based
BMDM [9] = assay: Inhibition of LPS-induced MCP-1 mRNA expression in mouse BMDM up to 3 hrs by Northern blot analysis; format: functional, cell-based
BMDM [10] = assay: Inhibition of LPS-induced IP-10 mRNA expression in mouse BMDM up to 3 hrs by Northern blot analysis; format: functional, cell-based
BMDM [11] = assay: Inhibition of LPS-induced IFNbeta mRNA expression in mouse BMDM up to 3 hrs by Northern blot analysis; format: functional, cell-based
BMDM [12] = assay: Inhibition of LPS-induced IRF-1 mRNA expression in mouse BMDM up to 3 hrs by Northern blot analysis; format: functional, cell-based
Macrophage = assay: Inhibition of LPS-induced RANTES mRNA expression in mouse alveolar macrophages after 90 mins by Northern blot analysis; format: functional, cell-based
MEF [13] = assay: Inhibition of LPS-induced MCP-1 mRNA expression in MEF after 90 mins by Northern blot analysis; format: functional, cell-based; details: Mus musculus
MEF [14] = assay: Inhibition of LPS-induced RANTES mRNA expression in MEF after 90 mins by Northern blot analysis; format: functional, cell-based; details: Mus musculus
MEF [15] = assay: Inhibition of LPS-induced IP-10 mRNA expression in MEF after 90 mins by Northern blot analysis; format: functional, cell-based; details: Mus musculus
MEF [16] = assay: Inhibition of LPS-induced c-jun mRNA expression in MEF after 90 mins by Northern blot analysis; format: functional, cell-based; details: Mus musculus
BMDM [17] = assay: Inhibition of heat-killed Staphylococcus aureus-induced TNF mRNA expression in mouse BMDM by Northern blot analysis; format: functional, cell-based
BMDM [18] = assay: Inhibition of heat-killed Staphylococcus aureus-induced RANTES mRNA expression in mouse BMDM by Northern blot analysis; format: functional, cell-based
BMDM [19] = assay: Inhibition of heat-killed Staphylococcus aureus-induced B7h mRNA expression in mouse BMDM by Northern blot analysis; format: functional
MEF [20] = assay: Effect on TNF-induced RANTES mRNA expression in MEF by Northern blot analysis; format: functional, cell-based; details: Mus musculus
MEF [21] = assay: Inhibition of TNF-induced IkappaBalpha expression in mouse MEF up to 120 mins by Western blot analysis; format: functional, cell-based
[22] = target: MAP kinase p38 (Mus musculus) (UniProt P47811+O08911+Q9WUI1+Q9Z1B7); assay: Inhibition of TNF-induced p38 phosphorylation in mouse MEF up to 120 mins by Western blot analysis
Epithelial cell [23] = assay: Inhibition of TNF-induced IkappaBalpha expression in human bronchial epithelial cells up to 120 mins by Western blot analysis; format: functional, cell-based
Epithelial cell [24] = assay: Inhibition of TNF-induced IkappaBbeta expression in human bronchial epithelial cells up to 120 mins by Western blot analysis; format: functional, cell-based
[25] = target: Transcription factor p65 (Homo sapiens) (UniProt Q04206); assay: Inhibition of TNF-induced RelA phosphorylation in human bronchial epithelial cells up to 120 mins by Western blot analysis; format: cell-based; details: Epithelial cell
Transcription factor p65 (Homo sapiens), sequence (Q04206 whole entry): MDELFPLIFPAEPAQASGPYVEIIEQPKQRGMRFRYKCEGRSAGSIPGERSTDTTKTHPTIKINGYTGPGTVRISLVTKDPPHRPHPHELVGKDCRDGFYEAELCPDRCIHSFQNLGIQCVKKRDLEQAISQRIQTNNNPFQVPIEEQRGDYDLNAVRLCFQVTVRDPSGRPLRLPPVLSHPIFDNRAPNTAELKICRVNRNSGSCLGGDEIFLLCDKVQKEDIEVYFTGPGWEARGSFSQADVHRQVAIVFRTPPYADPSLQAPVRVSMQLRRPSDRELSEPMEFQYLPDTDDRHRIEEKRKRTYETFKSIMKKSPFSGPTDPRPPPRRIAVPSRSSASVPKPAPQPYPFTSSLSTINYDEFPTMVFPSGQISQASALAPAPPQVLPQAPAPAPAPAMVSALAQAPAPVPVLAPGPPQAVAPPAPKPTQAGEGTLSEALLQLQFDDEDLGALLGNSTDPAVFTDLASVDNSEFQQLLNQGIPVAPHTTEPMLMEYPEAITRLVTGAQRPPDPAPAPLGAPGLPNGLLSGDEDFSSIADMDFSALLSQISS

Epithelial cell [26] = assay: Inhibition of TNF-induced RelA expression in human bronchial epithelial cells up to 120 mins by Western blot analysis; format: functional, cell-based
Mus musculus [27] = species: Mus musculus; assay: Suppression of LPS-induced TNF expression in C57BL/6 transgenic mouse bearing TNF-reporter after 2 hrs by luciferase reporter gene assay; format: functional, organism-based
How it was run: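 Animals received an injection of vehicle, LPS, C12, or LPS plus C12. Whole-animal bioluminescence was recorded 2 hours after injection as the read-out of reporter activity.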

[28] = target: T1, Inhibitor of nuclear factor kappa-B kinase subunit alpha (Homo sapiens); assay: Inhibition of IkappaBalpha in human WI38 cells assessed after 2 hrs by Western blot analysis; format: cell-based; details: WI-38
How it was run: (§1)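 WI38 lung fibroblasts and bronchial epithelial cells were stimulated for 2 hours. The same Western blot was probed for PARP cleavage, total IκBα and phosphorylated IκBα.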

[29] = target: T1, Inhibitor of nuclear factor kappa-B kinase subunit alpha (Homo sapiens); assay: Inhibition of IkappaBalpha phosphorylation in human WI38 cells assessed after 2 hrs by Western blot analysis; format: cell-based; details: WI-38; how it was run: as §1
BMDM [30] = assay: Induction of c-jun mRNA expression in mouse BMDM at 50 uM after 2 hrs by Northern blot analysis; format: functional

In the case of `CCCCCCCCCC(=O)CC(=O)N[C@H]1CCOC1=O`, the Activity (BMDM [1]) is reported as “inactive”, the Activity (THP-1) is reported as “Active” and the Activity [2] is reported as “Active”. For the same compound, the Activity [3] was “Active”, the Activity (BMDM [4]) was “Active” and the Activity [5] was “Active”. The Activity (Mus musculus [6]) was “inactive”, the Activity (Mus musculus [7]) was “Active” and the Activity (BMDM [8]) was “Dose-dependent effect”. For the same compound, the Activity (BMDM [9]) was “Dose-dependent effect”, the Activity (BMDM [10]) was “Dose-dependent effect” and the Activity (BMDM [11]) was “Dose-dependent effect”. For the same compound, the Activity (BMDM [12]) was “Dose-dependent effect”, the Activity (Macrophage) was “Dose-dependent effect” and the Activity (MEF [13]) was “Dose-dependent effect”. The Activity (MEF [14]) was “Dose-dependent effect”, the Activity (MEF [15]) was “Dose-dependent effect” and the Activity (MEF [16]) was “Dose-dependent effect”. The Activity (BMDM [17]) was “Active”, the Activity (BMDM [18]) was “Active” and the Activity (BMDM [19]) was “Active”. For the same compound, the Activity (MEF [20]) was “Active”, the Activity (MEF [21]) was “Active” and the Activity [22] was “Active”. The Activity (Epithelial cell [23]) was “Active”, the Activity (Epithelial cell [24]) was “Active” and the Activity [25] was “Active”. The Activity (Epithelial cell [26]) was “Active”, the Activity (Mus musculus [27]) was “Active” and the Activity [28] was “Active”. The Activity [29] was “Active” and the Activity (BMDM [30]) was “Active”.

Reference: ChEMBL document CHEMBL1152866, “Modulation of gene expression via disruption of NF-kappaB signaling by a bacterial small molecule” (Science, 2008)
